The list is not random: actives were taken first. Their share in the collection is about 5.4%.
PostGolgi yeast: phenotypic screen on post-Golgi transport, primary screen; post-Golgi transport phenotypic cell assay; 98,000 tested, 0.9% active; inhibition, % at 10 µM;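 note: yeast cells grown in 1536-well plates; yeast grown about 18 h at 30C before absorbance read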
PLAP activator: PLAP enzyme activators, biochemical, luminescence, HTS; 96,000 tested, 1.2% active; activation fold at 20 µM; Alkaline phosphatase, placental type (Homo sapiens), P05187; purified PLAP enzyme, luminescent substrate read-out; stronger effect = higher value; in the data active = activation fold above about 2
Target sequence (P05187 whole entry, looked up): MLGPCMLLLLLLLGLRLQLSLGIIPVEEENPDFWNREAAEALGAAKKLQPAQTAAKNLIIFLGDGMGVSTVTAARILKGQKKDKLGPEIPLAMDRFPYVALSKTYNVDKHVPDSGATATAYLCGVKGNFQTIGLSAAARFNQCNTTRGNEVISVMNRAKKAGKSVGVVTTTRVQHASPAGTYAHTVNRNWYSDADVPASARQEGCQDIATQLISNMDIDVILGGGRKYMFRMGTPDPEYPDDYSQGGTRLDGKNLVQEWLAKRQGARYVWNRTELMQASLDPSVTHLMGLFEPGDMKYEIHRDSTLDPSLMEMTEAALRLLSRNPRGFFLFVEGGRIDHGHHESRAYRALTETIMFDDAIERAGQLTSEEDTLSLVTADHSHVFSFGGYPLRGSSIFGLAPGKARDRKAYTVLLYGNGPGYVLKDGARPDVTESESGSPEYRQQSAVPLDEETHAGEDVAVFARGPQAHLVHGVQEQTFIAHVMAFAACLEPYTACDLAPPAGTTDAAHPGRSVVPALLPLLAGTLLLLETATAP
HePTP inhibitor: inhibitors of human HePTP phosphatase, primary screen, biochemical, absorbance, leukemia target; Tyrosine-protein phosphatase non-receptor type 7 (Homo sapiens), P35236; recombinant HePTP phosphatase activity, OD absorbance; inhibition, % at 20 µM; 110,000 tested, 0.64% active; AID 521, 2006; in the data active = inhibition above about 50%;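 note: plate controls were vehicle for no effect and reference inhibitor for full effect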
PostGolgi ctrl: growth inhibition of yeast control strain, primary screen, counter-screen for post-Golgi transport modulator project. 98,000 tested, 5% active. inhibition, % at 10 µM. efflux-deficient yeast background strain, growth absorbance A615, 16 h. AID 738, 2007
Ecoli WT expand: growth inhibitors of wild-type E. coli, primary screen, strain BW25113, expanded library, OD600; growth inhibition, % at 100 µM; 98,000 tested, 0.15% active; OD600 absorbance;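 active = growth inhibition above about 50% at one test dose, limit read from the data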;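 note: growth measured after 20 h incubation at 37 °C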
Ecoli tolC: growth inhibitors of E. coli tolC mutant, primary screen, strain BW25113 ΔtolC::kan, 384-well; OD615; growth inhibition, % at 10 µM (by protocol); 65,000 tested, 2.2% active;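 active = growth inhibition at or above a cutoff equal to the mean over every tested compound plus 3 SD, cut at about 60% in these data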;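 note: growth measured after 20 h incubation at 37 °C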
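Doses: one dose of 10 µM final / Material: E. coli BW25113 ΔtolC::kan, tolC deletion mutant strain / Buffer or medium: LB with kanamycin 50 µg/mL / Evaluation: percent growth inhibition / Detection: optical density read at 615 nm / Incubation: 37 °C, 20 h exposure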
Starred values were filed as active, the others as inactive. Cut-off read from the data, not from the text of the source, unless noted: active = inhibition above about 30%; inactive = the rest.

Screening CCn1c(SCC(=O)Nc2nnc(C)s2)nc2c(c1=O)SC(C)C2 (stereo not given) returned PostGolgi yeast -7, PLAP activator 1.1, HePTP inhibitor 5, PostGolgi ctrl 39*, Ecoli WT expand -5 and Ecoli tolC -17.
`CN(C)c1ccc(/C=N/n2cnnc2SCc2ccccc2)cc1` gave HePTP inhibitor 11.
Screening OC(CNCC1CCCO1)Cn1c2ccccc2c2ccccc21 (stereo not given) returned PostGolgi yeast -4, PLAP activator 1.2, HePTP inhibitor 2, PostGolgi ctrl 0, Ecoli WT expand -7 and Ecoli tolC 12.
Screening CNC(=O)c1ccc(CN2CCN(Cc3ccccc3)CC2)cc1 returned HePTP inhibitor -12.
For FC(F)(F)c1cccc(N2CCN(c3nnnn3-c3ccccc3)CC2)c1 the results were PostGolgi yeast -1, PLAP activator 1.5, HePTP inhibitor 12, PostGolgi ctrl 2, Ecoli WT expand 1 and Ecoli tolC 69*.
`COc1cc(-c2c(C#N)c(N)nc3c2CCCC3)ccc1O` gave PostGolgi yeast 3, PLAP activator 1, HePTP inhibitor -2, PostGolgi ctrl 11, Ecoli WT expand 0 and Ecoli tolC 8.
`O=C1C(=O)N(c2nccs2)C(c2ccc(F)cc2)/C1=C(/O)c1ccc(Cl)cc1` (stereo not given) gave HePTP inhibitor -13.
For O=C1c2[nH]nc(-c3ccccc3O)c2C(c2ccc(F)cc2)N1CC1CCCO1 (stereo not given) the results were PostGolgi yeast -3, PLAP activator 1.8, HePTP inhibitor -2, PostGolgi ctrl 0, Ecoli WT expand 0 and Ecoli tolC 59.
`O=C(COC(=O)c1ccccc1Nc1ccccc1)NCc1ccco1` gave PostGolgi yeast -5, PLAP activator 0.8, HePTP inhibitor -1, PostGolgi ctrl 32*, Ecoli WT expand -10 and Ecoli tolC -1.
`CCOc1cccc(=[O+]CC)c2c(C)oc(C)c12` gave HePTP inhibitor 102*.
CCCCOC(=O)CSc1nc(N)c(C#N)c(-c2ccc(OCC)cc2)c1C#N was read as PostGolgi yeast -10, PLAP activator 0.8, HePTP inhibitor 10, PostGolgi ctrl 2, Ecoli WT expand -3 and Ecoli tolC -9.
For COc1cccc(-c2nnc(-c3ccc(Br)o3)o2)c1 the results were HePTP inhibitor 9.
For Cc1ccc(C(C(=O)NC2CCCC2)N(Cc2cccs2)C(=O)CNC(=O)c2cccs2)o1 (stereo not given) the results were PostGolgi yeast -4, PLAP activator 0.9, HePTP inhibitor 7, PostGolgi ctrl 9, Ecoli WT expand -11 and Ecoli tolC 66*.
`O=C(O)Cn1c(O)c(/C=C2\C=Nc3ccccc32)sc1=S` gave HePTP inhibitor -13.
Screening COc1ccc(NC(=O)COc2ccccc2)c(OC)c1 returned PostGolgi yeast 0, PLAP activator 1, HePTP inhibitor 6, PostGolgi ctrl 4, Ecoli WT expand 3 and Ecoli tolC -1.
CCC(OC(=O)c1cc2sccc2n1C)C(=O)NCc1ccco1 (stereo not given) was read as PostGolgi yeast 103*, PLAP activator 0.9, HePTP inhibitor 3, PostGolgi ctrl 99*, Ecoli WT expand 4 and Ecoli tolC 0.
Screening COc1ccccc1NC(=O)C(=O)NNC(=O)COc1ccc(Cl)cc1 returned HePTP inhibitor -15.
For COc1ccc(CCNC(=O)c2cc3sc(Cl)cc3n2C)cc1OC the results were PostGolgi yeast 14, PLAP activator 1.9, HePTP inhibitor 4, PostGolgi ctrl 10, Ecoli WT expand 0 and Ecoli tolC 63*.
`O=C(NCc1ccco1)C(c1cccs1)N(C(=O)C1COc2ccccc2O1)c1cccc(O)c1` (stereo not given) gave PostGolgi yeast -7, PLAP activator 1.3, HePTP inhibitor 5, PostGolgi ctrl 19, Ecoli WT expand -8 and Ecoli tolC 76*.
CCCOc1ccc(-c2nnc(-c3ccco3)o2)cc1 was read as PostGolgi yeast 2, PLAP activator 1.1, HePTP inhibitor 6, PostGolgi ctrl -1, Ecoli WT expand 1 and Ecoli tolC 15.
`COc1ccc(OC)c(CCNC(=O)CS(=O)(=O)Cc2nc(-c3ccccc3C)oc2C)c1` gave PostGolgi yeast 6, PLAP activator 1.2, HePTP inhibitor 3, PostGolgi ctrl 37*, Ecoli WT expand -4 and Ecoli tolC 45.
c1ccc(-c2nnc(N3CCOCC3)nc2-c2ccccc2)cc1 was read as PostGolgi yeast 0, PLAP activator 0.9, HePTP inhibitor 1, PostGolgi ctrl 54*, Ecoli WT expand 4 and Ecoli tolC 15.
COc1cc(SC)ccc1C(=O)NCc1ccc(C)cc1 was read as PostGolgi yeast 44*, PLAP activator 0.9, PostGolgi ctrl 24 and Ecoli WT expand 9.
For Cc1c[n+]2ccsc2n1CCCS(=O)(=O)[O-] the results were HePTP inhibitor 8.
For C/C(=N\N=C(/N)SC1CC(=O)N(c2ccc(Br)cc2)C1=O)c1cccs1 (stereo not given) the results were PostGolgi yeast -5, PLAP activator 1.5, PostGolgi ctrl 41* and Ecoli WT expand -1.
Screening COc1cc(=O)n(C)c2ccccc12 returned PostGolgi yeast 5, PLAP activator 1, PostGolgi ctrl 7 and Ecoli WT expand -3.
Screening N/C(=N\OC(=O)CCC1CCCCC1)c1cccnc1 returned PostGolgi yeast 1, PLAP activator 0.9, PostGolgi ctrl 33* and Ecoli WT expand 8.
CC1=C(C(=O)Nc2cccc(C)c2)C(c2ccc(O)cc2)NC(=O)N1 (stereo not given) was read as HePTP inhibitor 7.
`Cn1cccc1/C=C1\CCC/C(=C\c2cccn2C)C1=O` gave PostGolgi yeast 10, PLAP activator 1, PostGolgi ctrl 41* and Ecoli WT expand 2.

Assay outcomes as filed in PubChem.
